The results in this text go back to BindingDB's records for doi:10.1021/jm970034q (Oxis International, 1998).

This assay addresses T1, Polyunsaturated fatty acid 5-lipoxygenase (Rattus norvegicus, UniProt P12527).
T1 sequence (P12527 whole entry): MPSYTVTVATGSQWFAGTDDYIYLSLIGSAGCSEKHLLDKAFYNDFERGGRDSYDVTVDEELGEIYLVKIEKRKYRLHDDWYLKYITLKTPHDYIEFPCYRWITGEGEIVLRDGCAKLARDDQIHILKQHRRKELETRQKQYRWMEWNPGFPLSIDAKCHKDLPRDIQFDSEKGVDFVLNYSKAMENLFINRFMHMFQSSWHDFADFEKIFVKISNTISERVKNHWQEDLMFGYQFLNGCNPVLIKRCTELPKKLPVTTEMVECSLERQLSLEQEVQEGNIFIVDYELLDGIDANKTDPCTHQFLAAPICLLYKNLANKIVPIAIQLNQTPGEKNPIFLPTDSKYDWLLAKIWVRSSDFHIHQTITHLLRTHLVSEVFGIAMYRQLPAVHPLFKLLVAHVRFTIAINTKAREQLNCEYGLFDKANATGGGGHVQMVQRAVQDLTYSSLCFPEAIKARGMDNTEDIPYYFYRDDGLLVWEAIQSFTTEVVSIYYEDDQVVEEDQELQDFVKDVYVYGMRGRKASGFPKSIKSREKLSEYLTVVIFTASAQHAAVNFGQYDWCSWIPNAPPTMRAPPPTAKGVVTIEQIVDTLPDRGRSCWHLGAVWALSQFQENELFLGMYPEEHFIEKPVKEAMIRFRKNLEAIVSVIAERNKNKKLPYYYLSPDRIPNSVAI
Put plainly: Inhibitory activity against 5-lipoxygenase obtained from rat basophilic leukemia cells. The gist of the method:
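IC50 was determined against 5-LO in a broken RBL-1 cell assay, using a crude enzyme preparation from rat basophilic leukemia cells.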

`Oc1oc(CCC#Cc2ccccc2CSc2ccccc2)c(O)c1O` [3,4-Dihydroxy-5-[4-(2-phenylsulfanylmethyl-phenyl)-but-3-ynyl]-5H-furan-2-one]: the IC50 (as a rule, the midpoint of a concentration-inhibition curve) was 300 nM.
